# Reference: ChEMBL document CHEMBL3045304, “Sesquiterpene lactones with potential use as natural herbicide models. 2. guaianolides” (2000)
# Active and inactive are the calls of the source. The calls are words filed in the database; no cut-off is given here.
# How the values were obtained:
# [1] = system: Lactuca sativa; experiment: Inhibition of root length of Lactuca sativa cv. Roman (lettuce) at 0.1 mM or 1 mM after 5 days relative to untreated control; format: functional
# Summary of the method: (§1)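 Lettuce and tomato seeds, 25 per dish on filter paper, received 5 mL test solution. Incubation was 5 days in the dark at 25 °C, with four replicates per concentration. Solutions were made at 10^-3 or 10^-4 M in 10 mM MES, diluted serially, and adjusted to pH 6.0. Parallel controls were run. Results are % difference from control.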
# [2] = system: Allium cepa; experiment: Stimulation of hypocotyl length of Allium cepa cv. Valenciana (onion) at 0.1 mM or 1 mM after 5 days relative to untreated control; format: functional
# [3] = system: Lepidium sativum; experiment: Inhibition of hypocotyl length of Lepidium sativum at 0.1 mM or 1 mM after 4 days relative to untreated control
# [4] = system: Lactuca sativa; experiment: Inhibition of hypocotyl length of Lactuca sativa cv. Roman (lettuce) at 0.1 mM or 1 mM after 5 days relative to untreated control; format: functional; summary of the method: as §1
# [5] = system: Solanum lycopersicum; experiment: Inhibition of root length of Solanum lycopersicum cv. Tres Cantos (tomato) at 0.1 mM or 1 mM after 5 days relative to untreated control; format: functional; summary of the method: as §1
# [6] = system: Triticum aestivum; experiment: Stimulation of germination of Triticum aestivum cv. Cortex (wheat) at 0.1 mM or 1 mM after 5 days relative to untreated control; format: functional
# Summary of the method: (§2)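 Wheat: 10 seeds per dish on filter paper with 5 mL test solution, 5 days in the dark at 25 °C, 10 replicates per concentration. Stock test solutions were 10^-3 or 10^-4 M in 10 mM MES, with lower levels made by dilution, all at pH 6.0. Parallel controls were run. Output is % difference from control.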
# [7] = system: Lepidium sativum; experiment: Inhibition of germination of Lepidium sativum at 0.1 mM or 1 mM after 4 days relative to untreated control; set-up: scale not given: the % may be the effect or the level left
# [8] = system: Solanum lycopersicum; experiment: Inhibition of germination of Solanum lycopersicum cv. Tres Cantos (tomato) at 0.1 mM or 1 mM after 5 days relative to untreated control; format: functional; summary of the method: as §1
# [9] = system: Triticum aestivum; experiment: Stimulation of root length of Triticum aestivum cv. Cortex (wheat) at 0.1 mM or 1 mM after 5 days relative to untreated control; format: functional; summary of the method: as §2
# [10] = system: Lactuca sativa; experiment: Stimulation of germination of Lactuca sativa cv. Roman (lettuce) at 0.1 mM or 1 mM after 5 days relative to untreated control; format: functional; summary of the method: as §1
# [11] = system: Triticum aestivum; experiment: Stimulation of hypocotyl length of Triticum aestivum cv. Cortex (wheat) at 0.1 mM or 1 mM after 5 days relative to untreated control; format: functional; summary of the method: as §2
# [12] = system: Triticum aestivum; experiment: Inhibition of germination of Triticum aestivum cv. Cortex (wheat) at 0.1 mM or 1 mM after 5 days relative to untreated control; format: functional; summary of the method: as §2
# [13] = system: Lepidium sativum; experiment: Stimulation of root length of Lepidium sativum at 0.1 mM or 1 mM after 5 days relative to untreated control; format: functional
# [14] = system: Allium cepa; experiment: Stimulation of germination of Allium cepa cv. Valenciana (onion) at 0.1 mM or 1 mM after 5 days relative to untreated control; format: functional
# [15] = system: Solanum lycopersicum; experiment: Stimulation of hypocotyl length of Solanum lycopersicum cv. Tres Cantos (tomato) at 0.1 mM or 1 mM after 5 days relative to untreated control; format: functional; summary of the method: as §1
# [16] = system: Allium cepa; experiment: Inhibition of germination of Allium cepa cv. Valenciana (onion) at 0.1 mM or 1 mM after 5 days relative to untreated control; format: functional
# [17] = system: Lepidium sativum; experiment: Stimulation of hypocotyl length of Lepidium sativum at 0.1 mM or 1 mM after 5 days relative to untreated control; format: functional
# [18] = system: Triticum aestivum; experiment: Inhibition of hypocotyl length of Triticum aestivum cv. Cortex (wheat) at 0.1 mM or 1 mM after 5 days relative to untreated control; format: functional; summary of the method: as §2
# [19] = system: Lepidium sativum; experiment: Inhibition of germination of Lepidium sativum at 0.1 mM or 1 mM after 5 days relative to untreated control; format: functional
# [20] = system: Triticum aestivum; experiment: Inhibition of root length of Triticum aestivum cv. Cortex (wheat) at 0.1 mM or 1 mM after 5 days relative to untreated control; format: functional; summary of the method: as §2
# [21] = system: Allium cepa; experiment: Inhibition of root length of Allium cepa cv. Valenciana (onion) at 0.1 mM or 1 mM after 5 days relative to untreated control; format: functional
# [22] = system: Solanum lycopersicum; experiment: Stimulation of root length of Solanum lycopersicum cv. Tres Cantos (tomato) at 0.1 mM or 1 mM after 5 days relative to untreated control; format: functional; summary of the method: as §1
# [23] = system: Solanum lycopersicum; experiment: Inhibition of hypocotyl length of Solanum lycopersicum cv. Tres Cantos (tomato) at 0.1 mM or 1 mM after 5 days relative to untreated control; format: functional; summary of the method: as §1
# [24] = system: Allium cepa; experiment: Inhibition of hypocotyl length of Allium cepa cv. Valenciana (onion) at 0.1 mM or 1 mM after 5 days relative to untreated control; format: functional
# [25] = system: Lepidium sativum; experiment: Inhibition of root length of Lepidium sativum at 0.1 mM or 1 mM after 4 days relative to untreated control
# [26] = system: Solanum lycopersicum; experiment: Stimulation of germination of Solanum lycopersicum cv. Tres Cantos (tomato) at 0.1 mM or 1 mM after 5 days relative to untreated control; format: functional; summary of the method: as §1
# [27] = system: Lactuca sativa; experiment: Stimulation of root length of Lactuca sativa cv. Roman (lettuce) at 0.1 mM or 1 mM after 5 days relative to untreated control; format: functional; summary of the method: as §1
# [28] = system: Lactuca sativa; experiment: Inhibition of germination of Lactuca sativa cv. Roman (lettuce) at 0.1 mM or 1 mM after 5 days relative to untreated control; format: functional; summary of the method: as §1
# [29] = system: Lactuca sativa; experiment: Stimulation of hypocotyl length of Lactuca sativa cv. Roman (lettuce) at 0.1 mM or 1 mM after 5 days relative to untreated control; format: functional; summary of the method: as §1
# [30] = system: Allium cepa; experiment: Stimulation of root length of Allium cepa cv. Valenciana (onion) at 0.1 mM or 1 mM after 5 days relative to untreated control; format: functional
# [31] = system: Allium cepa; experiment: Stimulation of germination of Allium cepa cv. Valenciana (onion) at 0.1 mM or 1 mM after 7 days relative to untreated control
# [32] = system: Allium cepa; experiment: Stimulation of root length of Allium cepa cv. Valenciana (onion) at 0.1 mM or 1 mM after 7 days relative to untreated control
# [33] = system: Allium cepa; experiment: Inhibition of hypocotyl length of Allium cepa cv. Valenciana (onion) at 0.1 mM or 1 mM after 7 days relative to untreated control
# [34] = system: Allium cepa; experiment: Stimulation of hypocotyl length of Allium cepa cv. Valenciana (onion) at 0.1 mM or 1 mM after 7 days relative to untreated control
SMILES,inhibition (INH) [1],Activity [2],inhibition (INH) [3],inhibition (INH) [4],inhibition (INH) [5],Activity [6],Activity [7],Activity [9],Activity [10],Activity [11],Activity [13],Activity [15],Activity [17],inhibition (INH) [18],inhibition (INH) [19],Activity [22],inhibition (INH) [25],Activity [26],Activity [27],Activity [29],further results
C=C1C(=O)C[C@H]2C(=C)CC[C@H]3C(=C)C(=O)O[C@@H]3[C@@H]12 [DEHYDROZALUZANIN C],>40%,>40%,>40%,>40%,>40%,>40%,>40%,>40%,>40%,>40%,>40%,>40%,>40%,>40%,>40%,>40%,>40%,>40%,>40%,>40%,inhibition (INH) [8]: >40%; inhibition (INH) [12]: >40%; Activity [14]: >40%; inhibition (INH) [16]: >40%; inhibition (INH) [20]: >40%; inhibition (INH) [21]: >40%; inhibition (INH) [23]: >40%; inhibition (INH) [24]: >40%; inhibition (INH) [28]: >40%; Activity [30]: >40%
C=C1C(=O)O[C@H]2[C@H]1CCC(=C)[C@@H]1C[C@@H](O)C(=C)[C@@]12O [5ALPHA-HYDROXYISOZALUZANIN C],<20%,>40%,>40%,20%,>40%,inactive,>40%,>40%,20%,20%,>40%,>40%,>40%,20%,>40%,>40%,>40%,inactive,<20%,20%,inhibition [8]: inactive; inhibition [12]: inactive; Activity [14]: inactive; inhibition [16]: inactive; inhibition (INH) [20]: >40%; inhibition (INH) [21]: >40%; inhibition (INH) [23]: >40%; inhibition (INH) [24]: >40%; inhibition (INH) [28]: 20%; Activity [30]: >40%
C=C1C(=O)O[C@H]2[C@H]1CCC(=C)[C@@H]1CCC(=C)[C@@]12O,20%,<20%,>=20%,,<20%,inactive,<20%,inactive,inactive,<20%,>=20%,inactive,>=20%,<20%,<20%,<20%,>=20%,inactive,20%,inactive,inhibition [4]: inactive; inhibition [8]: inactive; inhibition [12]: inactive; Activity [14]: inactive; inhibition [16]: inactive; inhibition [20]: inactive; inhibition (INH) [21]: 20%; inhibition [23]: inactive; inhibition (INH) [24]: <20%; inhibition [28]: inactive; Activity [30]: 20%
C=C1[C@@H]2[C@H]3OC(=O)C(=C)[C@@H]3CCC(=C)[C@@H]2C[C@@H]1O [ZALUZANIN C],20%,,,20%,<20%,<20%,<20%,20%,inactive,20%,<20%,inactive,inactive,20%,<20%,<20%,<20%,inactive,20%,20%,inhibition [3]: inactive; Activity [31]: inactive; Activity [32]: inactive; inhibition [33]: inactive; inhibition [8]: inactive; inhibition (INH) [12]: <20%; inhibition [16]: inactive; inhibition (INH) [20]: 20%; inhibition [21]: inactive; inhibition [23]: inactive; Activity [34]: inactive; inhibition [28]: inactive
